Results published in ChEMBL document CHEMBL1149485, “Structure-activity relationships of uridine 5'-diphosphate analogues at the human P2Y6 receptor” (J Med Chem, 2006).
Activity calls are given as the source filed them. The calls are words filed in the database; no cut-off is given here.

What follows are molecules tested against T1, P2Y purinoceptor 6 (Homo sapiens, UniProt Q15077) (assay: Agonist activity at human recombinant P2Y6 receptor expressed in 1321N1 cells assessed as PLC-mediated [3H]IP production relative to UDP).
Type: functional, cell-based
Summary of the method: (§1)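 Stable 1321N1 astrocytoma line expressing human P2Y6, grown to confluence and labelled 12 h in serum-free, inositol-free DMEM with 0.4 μCi myo-[3H]inositol. Agonists were added in Hepes pH 7.3 with LiCl for 20 min at 37 °C. The reaction was stopped with ice-cold 50 mM formic acid, neutralised with NH4OH, and [3H]inositol phosphates separated on Dowex AG 1-X8. EC50 came from four-parameter logistic fits; ratio to UDP EC50. Triplicates, ≥3 experiments.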

T1 sequence (Q15077 whole entry): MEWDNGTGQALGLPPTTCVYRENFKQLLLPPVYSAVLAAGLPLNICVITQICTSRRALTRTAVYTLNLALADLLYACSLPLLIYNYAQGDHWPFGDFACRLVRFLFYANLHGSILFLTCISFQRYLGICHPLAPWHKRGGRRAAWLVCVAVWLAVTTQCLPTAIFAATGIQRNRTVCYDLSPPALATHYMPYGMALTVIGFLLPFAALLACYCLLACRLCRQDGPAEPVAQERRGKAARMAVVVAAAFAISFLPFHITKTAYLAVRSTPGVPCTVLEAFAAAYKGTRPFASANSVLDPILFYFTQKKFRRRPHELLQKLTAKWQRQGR

Row | SMILES | Ratio EC50
1 | Cn1c(=O)ccn([C@@H]2O[C@H](COP(=O)(O)OP(=O)(O)O)[C@@H](O)[C@H]2O)c1=O | 250
2 | O=c1[nH]c(=O)n([C@@H]2O[C@H](COP(=O)(O)OP(=O)(O)O)[C@@H](O)[C@H]2O)cc1I | 1.1
3 | O=c1ccn([C@@H]2C3C[C@@]3(COP(=O)(O)OP(=O)(O)O)[C@@H](O)[C@H]2O)c(=O)[nH]1 (some centres undefined) | > 7000
4 | Nc1ncnc2c1ncn2[C@@H]1O[C@H](COP(=O)(O)OP(=O)(O)O)[C@@H](O)[C@H]1O [ADENOSINE DIPHOSPHATE] | > 7000
5 | Nc1ccn([C@@H]2O[C@H](COP(=O)(O)OP(=O)(O)O)[C@@H](O)[C@H]2O)c(=O)n1 | 1000
6 | O=c1ccn([C@@H]2O[C@H](COP(=O)(O)OP(=O)(O)O)[C@@H](O)[C@H]2O)c(=S)[nH]1 | 4
7 | O=c1ccn([C@@H]2O[C@H](COP(=O)(O)OP(=O)(O)O)[C@@H](O)[C@@H]2F)c(=O)[nH]1 | 420
8 | O=c1ccn([C@@H]2O[C@H](COP(=O)(O)OP(=O)(O)O)C[C@H]2O)c(=O)[nH]1 | 190
9 | N[C@@H]1[C@H](O)[C@@H](COP(=O)(O)OP(=O)(O)O)O[C@H]1n1ccc(=O)[nH]c1=O | 300
10 | O=c1[nH]c(=S)ccn1[C@@H]1O[C@H](COP(=O)(O)OP(=O)(O)O)[C@@H](O)[C@H]1O | 6
11 | Nc1nc2c(ncn2[C@@H]2O[C@H](COP(=O)(O)OP(=O)(O)O)[C@@H](O)[C@H]2O)c(=O)[nH]1 | 500
12 | [N-]=[N+]=N[C@@H]1[C@H](O)[C@@H](COP(=O)(O)OP(=O)(O)O)O[C@H]1n1ccc(=O)[nH]c1=O | 120

What follows are molecules tested against T1, P2Y purinoceptor 6 (assay: Agonist activity at human recombinant P2Y6 receptor expressed in 1321N1 cells assessed as PLC-mediated [3H]IP production).
Type: functional, cell-based
Summary of the method: as §1

Row | SMILES | EC50 [µM]
13 | O=C(O)CCSc1ccn([C@@H]2O[C@H](COP(=O)(O)OP(=O)(O)O)[C@@H](O)[C@H]2O)c(=O)n1 | 1.1
14 | C=CCSc1ccn([C@@H]2O[C@H](COP(=O)(O)OP(=O)(O)O)[C@@H](O)[C@H]2O)c(=O)n1 | 0.56
15 | CSc1ccn([C@@H]2O[C@H](COP(=O)(O)OP(=O)(O)O)[C@@H](O)[C@H]2O)c(=O)n1 | 2.3
16 | Cn1c(=O)ccn([C@@H]2O[C@H](COP(=O)(O)OP(=O)(O)O)[C@@H](O)[C@H]2O)c1=O | 3.3
17 | O=c1[nH]c(=O)n([C@@H]2O[C@H](COP(=O)(O)OP(=O)(O)O)[C@@H](O)[C@H]2O)cc1I | 0.015
18 | O=C(O)CCCSc1ccn([C@@H]2O[C@H](COP(=O)(O)OP(=O)(O)O)[C@@H](O)[C@H]2O)c(=O)n1 | 8.8
19 | O=c1ccn([C@@H]2O[C@H](COP(=O)(O)OP(=O)(O)OC[C@H]3O[C@@H](n4ccc(=O)[nH]c4=O)[C@H](O)[C@@H]3O)[C@@H](O)[C@H]2O)c(=O)[nH]1 | 2.3
20 | Nc1ncnc2c1ncn2[C@@H]1O[C@H](COP(=O)(O)OP(=O)(O)O)[C@@H](O)[C@H]1O [ADENOSINE DIPHOSPHATE] | 65
21 | NC(=O)CSc1ccn([C@@H]2O[C@H](COP(=O)(O)OP(=O)(O)O)[C@@H](O)[C@H]2O)c(=O)n1 | 18
22 | Nc1ccn([C@@H]2O[C@H](COP(=O)(O)OP(=O)(O)O)[C@@H](O)[C@H]2O)c(=O)n1 | 88
23 | CCSc1ccn([C@@H]2O[C@H](COP(=O)(O)OP(=O)(O)O)[C@@H](O)[C@H]2O)c(=O)n1 | 0.28
24 | O=c1ccn([C@@H]2O[C@H](COP(=O)(O)OP(=O)(O)O)[C@@H](O)[C@H]2O)c(=S)[nH]1 | 0.06
25 | O=c1ccn([C@@H]2O[C@H](COP(=O)(O)OP(=O)(O)O)[C@@H](O)[C@@H]2F)c(=O)[nH]1 | 5.5
26 | O=c1ccn([C@@H]2O[C@H](COP(=O)(O)OP(=O)(O)O)C[C@H]2O)c(=O)[nH]1 | 2.5
27 | O=c1ccn([C@@H]2O[C@@]3(COP(=O)(O)OP(=O)(O)O)C[C@H]3[C@H]2O)c(=O)[nH]1 | 3.5
28 | N[C@@H]1[C@H](O)[C@@H](COP(=O)(O)OP(=O)(O)O)O[C@H]1n1ccc(=O)[nH]c1=O | 3.9
29 | O=c1nc(SCc2ccccc2)ccn1[C@@H]1O[C@H](COP(=O)(O)OP(=O)(O)O)[C@@H](O)[C@H]1O | 0.8
30 | O=c1[nH]c(=S)ccn1[C@@H]1O[C@H](COP(=O)(O)OP(=O)(O)O)[C@@H](O)[C@H]1O | 0.08
31 | O=c1ccn([C@]23CC2[C@H](COP(=O)(O)OP(=O)(O)O)[C@@H](O)C3)c(=O)[nH]1 (some centres undefined) | 0.23
32 | O=C(O)CSc1ccn([C@@H]2O[C@H](COP(=O)(O)OP(=O)(O)O)[C@@H](O)[C@H]2O)c(=O)n1 | 1.7
33 | Nc1nc2c(ncn2[C@@H]2O[C@H](COP(=O)(O)OP(=O)(O)O)[C@@H](O)[C@H]2O)c(=O)[nH]1 | 45
34 | CCCCCCSc1ccn([C@@H]2O[C@H](COP(=O)(O)OP(=O)(O)O)[C@@H](O)[C@H]2O)c(=O)n1 | 4.9
35 | [N-]=[N+]=N[C@@H]1[C@H](O)[C@@H](COP(=O)(O)OP(=O)(O)O)O[C@H]1n1ccc(=O)[nH]c1=O | 1.5
36 | O=c1ccn([C@@H]2O[C@H](COP(=O)(O)OP(=O)(O)O)[C@@H](O)[C@H]2O)c(=O)[nH]1 [URIDINE_DIPHOSPHATE] | 0.013

What follows are molecules tested against T2, P2Y purinoceptor 2 (Homo sapiens, UniProt P41231) (assay: Agonist activity at human recombinant P2Y2 receptor expressed in 1321N1 cells assessed as PLC-mediated [3H]IP production).
Type: functional, cell-based

T2 sequence (P41231 whole entry): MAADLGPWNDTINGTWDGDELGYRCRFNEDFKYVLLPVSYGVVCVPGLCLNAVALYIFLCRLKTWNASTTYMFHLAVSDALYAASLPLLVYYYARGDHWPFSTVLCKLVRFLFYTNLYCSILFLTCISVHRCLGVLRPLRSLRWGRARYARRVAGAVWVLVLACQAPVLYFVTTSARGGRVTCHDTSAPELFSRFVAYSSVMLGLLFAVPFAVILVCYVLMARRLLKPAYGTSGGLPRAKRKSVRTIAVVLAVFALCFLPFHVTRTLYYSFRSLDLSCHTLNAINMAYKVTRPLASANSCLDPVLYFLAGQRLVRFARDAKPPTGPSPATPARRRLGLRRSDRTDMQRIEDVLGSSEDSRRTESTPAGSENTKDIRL

Row | SMILES | EC50 [µM]
37 | O=c1ccn([C@@H]2O[C@H](COP(=O)(O)OP(=O)(O)O)C[C@H]2O)c(=O)[nH]1 | 0.81

The molecules below were run against T1, P2Y purinoceptor 6 (assay: Agonist activity at human recombinant P2Y6 receptor expressed in 1321N1 cells assessed as PLC-mediated [3H]IP production at 10 uM realtive to UDP).
Type: functional, cell-based
Summary of the method: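 Human P2Y6 in 1321N1 cells prelabelled with myo-[3H]inositol, then exposed to agonist at 10 μM in Hepes pH 7.3 with LiCl for 20 min at 37 °C. [3H]inositol phosphates were isolated by Dowex anion exchange. Response is expressed as % of the effect of a maximally effective UDP concentration in the same experiment.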

Row | SMILES | Efficacy [%]
38 | O=c1nc(SCc2ccccc2)ccn1[C@@H]1O[C@H](COP(=O)(O)OP(=O)(O)OC[C@H]2O[C@@H](n3ccc(SCc4ccccc4)nc3=O)[C@H](O)[C@@H]2O)[C@@H](O)[C@H]1O | < 50
39 | CCSc1ccn([C@@H]2O[C@H](COP(=O)(O)OP(=O)(O)OC[C@H]3O[C@@H](n4ccc(SCC)nc4=O)[C@H](O)[C@@H]3O)[C@@H](O)[C@H]2O)c(=O)n1 | < 50

Each molecule was assayed against T2, P2Y purinoceptor 2 (assay: Agonist activity at human recombinant P2Y2 receptor expressed in 1321N1 cells assessed as PLC-mediated [3H]IP production relative to UTP).
Type: functional, cell-based

Row | SMILES | Ratio EC50
40 | Cn1c(=O)ccn([C@@H]2O[C@H](COP(=O)(O)OP(=O)(O)O)[C@@H](O)[C@H]2O)c1=O | 24
41 | O=c1[nH]c(=O)n([C@@H]2O[C@H](COP(=O)(O)OP(=O)(O)O)[C@@H](O)[C@H]2O)cc1I | 17
42 | O=c1ccn([C@@H]2C3C[C@@]3(COP(=O)(O)OP(=O)(O)O)[C@@H](O)[C@H]2O)c(=O)[nH]1 (some centres undefined) | 2
43 | Nc1ncnc2c1ncn2[C@@H]1O[C@H](COP(=O)(O)OP(=O)(O)O)[C@@H](O)[C@H]1O [ADENOSINE DIPHOSPHATE] | 1.7
44 | Nc1ccn([C@@H]2O[C@H](COP(=O)(O)OP(=O)(O)O)[C@@H](O)[C@H]2O)c(=O)n1 | 110
45 | O=c1ccn([C@@H]2O[C@H](COP(=O)(O)OP(=O)(O)O)[C@@H](O)[C@H]2O)c(=S)[nH]1 | 0.71
46 | O=c1ccn([C@@H]2O[C@H](COP(=O)(O)OP(=O)(O)O)[C@@H](O)[C@@H]2F)c(=O)[nH]1 | 11
47 | O=c1ccn([C@@H]2O[C@H](COP(=O)(O)OP(=O)(O)O)C[C@H]2O)c(=O)[nH]1 | 17
48 | N[C@@H]1[C@H](O)[C@@H](COP(=O)(O)OP(=O)(O)O)O[C@H]1n1ccc(=O)[nH]c1=O | 1.3
49 | O=c1[nH]c(=S)ccn1[C@@H]1O[C@H](COP(=O)(O)OP(=O)(O)O)[C@@H](O)[C@H]1O | 0.53
50 | Nc1nc2c(ncn2[C@@H]2O[C@H](COP(=O)(O)OP(=O)(O)O)[C@@H](O)[C@H]2O)c(=O)[nH]1 | 54
51 | [N-]=[N+]=N[C@@H]1[C@H](O)[C@@H](COP(=O)(O)OP(=O)(O)O)O[C@H]1n1ccc(=O)[nH]c1=O | 100

The molecules below were run against T3, P2Y purinoceptor 4 (Homo sapiens, UniProt P51582) (assay: Agonist activity at human recombinant P2Y4 receptor expressed in 1321N1 cells assessed as PLC-mediated [3H]IP production relative to UTP).
Type: functional, cell-based

T3 sequence (P51582 whole entry): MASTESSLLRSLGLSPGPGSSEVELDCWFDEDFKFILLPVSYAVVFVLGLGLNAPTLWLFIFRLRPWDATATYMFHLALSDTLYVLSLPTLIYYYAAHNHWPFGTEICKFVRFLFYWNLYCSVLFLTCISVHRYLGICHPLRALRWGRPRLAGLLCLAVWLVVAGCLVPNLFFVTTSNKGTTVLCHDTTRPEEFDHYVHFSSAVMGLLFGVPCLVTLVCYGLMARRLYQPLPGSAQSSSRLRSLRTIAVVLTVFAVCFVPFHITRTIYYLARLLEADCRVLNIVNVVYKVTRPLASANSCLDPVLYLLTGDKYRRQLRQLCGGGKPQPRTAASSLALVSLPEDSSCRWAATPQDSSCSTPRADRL

Row | SMILES | Ratio EC50
52 | Cn1c(=O)ccn([C@@H]2O[C@H](COP(=O)(O)OP(=O)(O)O)[C@@H](O)[C@H]2O)c1=O | 47
53 | O=c1[nH]c(=O)n([C@@H]2O[C@H](COP(=O)(O)OP(=O)(O)O)[C@@H](O)[C@H]2O)cc1I | 55
54 | O=c1ccn([C@@H]2C3C[C@@]3(COP(=O)(O)OP(=O)(O)O)[C@@H](O)[C@H]2O)c(=O)[nH]1 (some centres undefined) | 1.7
55 | O=c1ccn([C@@H]2O[C@H](COP(=O)(O)OP(=O)(O)O)[C@@H](O)[C@H]2O)c(=S)[nH]1 | 4.8
56 | O=c1ccn([C@@H]2O[C@H](COP(=O)(O)OP(=O)(O)O)[C@@H](O)[C@@H]2F)c(=O)[nH]1 | 7.1
57 | O=c1ccn([C@@H]2O[C@H](COP(=O)(O)OP(=O)(O)O)C[C@H]2O)c(=O)[nH]1 | 42
58 | N[C@@H]1[C@H](O)[C@@H](COP(=O)(O)OP(=O)(O)O)O[C@H]1n1ccc(=O)[nH]c1=O | 16
59 | O=c1[nH]c(=S)ccn1[C@@H]1O[C@H](COP(=O)(O)OP(=O)(O)O)[C@@H](O)[C@H]1O | 0.32
60 | Nc1nc2c(ncn2[C@@H]2O[C@H](COP(=O)(O)OP(=O)(O)O)[C@@H](O)[C@H]2O)c(=O)[nH]1 | 90
61 | [N-]=[N+]=N[C@@H]1[C@H](O)[C@@H](COP(=O)(O)OP(=O)(O)O)O[C@H]1n1ccc(=O)[nH]c1=O | 15

The molecules below were run against T3, P2Y purinoceptor 4 (assay: Agonist activity at human recombinant P2Y4 receptor expressed in 1321N1 cells assessed as PLC-mediated [3H]IP production).
Type: functional, cell-based

Row | SMILES | EC50 [µM]
62 | O=c1ccn([C@@H]2O[C@H](COP(=O)(O)OP(=O)(O)O)C[C@H]2O)c(=O)[nH]1 | 3.1

These molecules were tested against T3, P2Y purinoceptor 4 (assay: Agonist activity at human recombinant P2Y4 receptor expressed in 1321N1 cells assessed as PLC-mediated [3H]IP production relative to UTP at 10 uM).
Type: functional, cell-based

Row | SMILES | Activity
63 | Nc1ncnc2c1ncn2[C@@H]1O[C@H](COP(=O)(O)OP(=O)(O)O)[C@@H](O)[C@H]1O [ADENOSINE DIPHOSPHATE] | inactive
64 | Nc1ccn([C@@H]2O[C@H](COP(=O)(O)OP(=O)(O)O)[C@@H](O)[C@H]2O)c(=O)n1 | inactive
